Molecules are shown by their SMILES. Calls of active or inactive are those of the source.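 How the source made its calls, unless noted: active means viability at or under a set limit in both replicates, limit being median viability minus 3 SD (cut at about 48% in these data, passing the limit was not always enough); inconclusive means at or under the limit in just one replicate; inactive means at or above the limit in both replicates.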

Assay [1] in a line: Her2 expression decrease, cell viability multiplex – SKBR3 breast tumor cells, AlphaScreen, ATP viability, primary screen (AID 461;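 active means Her2 level under about 52% in both replicate screens, with viability over 70% of control, limit read from the data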;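 on Her2 level: lower value means less Her2 protein in the cells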;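 on viability: percent of carrier control wells set as 100% viability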). The note with it: SKBR3 Her2 protein level, 18-24 h, measured here: SKBR3 viability, ATP luminescence, at 10 µM. For orientation: Bead proximity is the source of the signal in Alpha formats.
Assay [2] has as its target Receptor tyrosine-protein kinase erbB-2 (Homo sapiens) (UniProt P04626). Described as above. The note with it: 18-24 h, at 10 µM, stronger effect = lower value.
The nature of assay [3]: reduced viability of SK-BR-3 breast cancer cells – cell-based, 24 h, human, pilot screen (AID 572;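 active means viability at or below 10% of carrier control in both of two separate runs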;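 further: compound exposure lasted between 18 and 24 h rather than exactly 24 h; 100% = carrier-treated control wells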). The settings on record: SK-BR-3 viability, CellTiter-Glo luminescence, at 10 µM, stronger effect = lower value. (In ATP-based viability assays light output follows the ATP content of the culture.)
A short description of assay [4]: HUVEC growth inhibition – cell-based, human, primary screen (AID 575;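 active means viability at or below 30% in both replicate assays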;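 further: 100% = median of untreated cell wells with 0.1% DMSO on each plate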). The settings on record: HUVEC proliferation, CellTiter-Glo luminescence, 72 h; at 10 µM; stronger effect = lower value. The gist of the method: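 System – primary HUVEC, no more than 12 passages · Medium – Low-serum (2% FBS) EBM, supplemented · Times – 72 h exposure, 37 °C, 5% CO2, 30 min RT equilibration · Measured by – luminescent ATP assay · Read-out – % viability relative to median vehicle-well signal on each plate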

The nature of assay [5]: H69AR cell proliferation blockers – human, duplicate replicates, primary screen (AID 580).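 Further: 100% = mean luminescence of untreated wells and 0% = no signal.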 The note with it: H69AR lung tumor cells viability, ATP luminescence, 72 h; at 10 µM; stronger effect = lower value.
Assay [6] in a line: MRP1 drug-resistance reversers in H69AR cells – cell-based, doxorubicin co-treatment, pilot screen (AID 601;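 active means viability loss from added drug above about 55%, and viability with drug at most 40%, in both replicates, limit read from the data, passing the limit was not always enough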). The note with it: CellTiter-Glo, 72 h, at 10 µM; for differential viability (reversal): stronger effect = higher value.
A short description of assay [7]: yeast transport mutant growth inhibition pilot in 384-well plates, post-Golgi transport modulator project (AID 636; in the data active means inhibition above about 31%). The settings on record: absorbance 615 nm, about 18 h, stronger effect = higher value.
The nature of assay [8]: growth suppression of yeast trafficking mutant, preliminary HTS, modulators of trafficking downstream of Golgi apparatus project, 1536-format plate, OD 615 nm (AID 637; in the data active means inhibition above about 30%). The note with it: yeast transport mutant growth, absorbance 615 nm, 18 h; stronger effect = higher value.
Setting [9] is: H69AR cells + 2 uM doxorubicin, measured here: viability with 2 uM doxorubicin, stronger effect = lower value.
Where [10] appears, read: H69AR cells, compound alone cytotoxicity.

Receptor tyrosine-protein kinase erbB-2 (Homo sapiens), sequence (P04626 whole entry, looked up): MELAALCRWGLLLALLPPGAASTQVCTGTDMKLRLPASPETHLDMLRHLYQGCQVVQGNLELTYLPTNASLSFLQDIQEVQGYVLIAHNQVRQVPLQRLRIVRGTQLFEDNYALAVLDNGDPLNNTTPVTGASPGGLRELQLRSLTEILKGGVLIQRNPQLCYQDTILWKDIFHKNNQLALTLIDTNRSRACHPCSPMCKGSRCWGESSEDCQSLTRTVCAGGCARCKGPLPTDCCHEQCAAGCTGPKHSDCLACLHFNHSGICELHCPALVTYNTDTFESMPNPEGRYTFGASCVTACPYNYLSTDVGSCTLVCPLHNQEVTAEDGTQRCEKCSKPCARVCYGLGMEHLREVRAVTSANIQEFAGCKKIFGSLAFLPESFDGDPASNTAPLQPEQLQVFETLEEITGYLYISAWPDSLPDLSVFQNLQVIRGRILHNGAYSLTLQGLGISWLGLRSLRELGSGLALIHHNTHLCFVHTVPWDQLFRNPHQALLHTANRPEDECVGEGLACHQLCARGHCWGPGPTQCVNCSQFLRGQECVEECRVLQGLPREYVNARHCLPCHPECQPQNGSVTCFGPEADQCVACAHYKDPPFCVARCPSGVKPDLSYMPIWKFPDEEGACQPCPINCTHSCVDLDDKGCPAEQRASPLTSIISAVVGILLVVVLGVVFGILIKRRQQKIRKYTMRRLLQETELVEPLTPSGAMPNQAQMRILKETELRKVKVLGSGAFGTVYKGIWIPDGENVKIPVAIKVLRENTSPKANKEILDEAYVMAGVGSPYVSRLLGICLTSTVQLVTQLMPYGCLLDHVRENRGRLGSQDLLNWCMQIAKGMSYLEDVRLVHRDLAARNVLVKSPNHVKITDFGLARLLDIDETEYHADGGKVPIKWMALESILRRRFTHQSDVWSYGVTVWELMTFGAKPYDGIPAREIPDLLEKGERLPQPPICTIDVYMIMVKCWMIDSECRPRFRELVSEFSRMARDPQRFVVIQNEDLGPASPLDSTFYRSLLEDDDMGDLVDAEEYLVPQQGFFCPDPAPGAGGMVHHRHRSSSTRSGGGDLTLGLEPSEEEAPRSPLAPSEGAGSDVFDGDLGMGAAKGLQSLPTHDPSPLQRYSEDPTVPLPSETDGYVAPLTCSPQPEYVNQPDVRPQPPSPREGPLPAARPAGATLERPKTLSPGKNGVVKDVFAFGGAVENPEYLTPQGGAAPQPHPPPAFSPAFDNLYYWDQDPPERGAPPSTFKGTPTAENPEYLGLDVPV

On to `O=C(NCc1ccccn1)C(C(=O)c1ccc(F)cc1)n1ccccc1=O` (stereo not given), for which the viability (in general, a read-out of living cells in per cent, often relative to untreated cells) in assay [1] is 86.5%; in assay [3], 86.5% (inactive); in assay [4], 97.9% (inactive); in assay [5], 96.4% (inactive); in assay [6] (setting [9]) it was 100%; in assay [6] (setting [10]), 96.4%. In assay [2], the Her2 level is 95.5% (inactive). For the same compound, in assay [6] (H69AR cells + 2 uM doxorubicin), the differential viability (reversal) is -3.97% (inactive). Besides, the inhibition (commonly the relative decrease from the control value, in per cent) in assay [7] is -4.05% (inactive); in assay [8], 4.1% (inactive).
For the compound `CC1(C)CC(=O)C2=C(C1)OC(=O)C2(NC(=O)c1cccs1)C(F)(F)F` (stereo not given), the viability was 102% in assay [1]; 102% (inactive) in assay [3]; 88.3% (inactive) in assay [4]; 98% (inactive) in assay [5]; 94.2% in assay [6] (setting [9]); 98% in assay [6] (setting [10]). For the same compound, the Her2 level in assay [2] is 83% (inactive). The differential viability (reversal) in assay [6] (H69AR cells + 2 uM doxorubicin) was 3.83% (inactive). Moreover, the inhibition in assay [7] is -4.05% (inactive); in assay [8], 12.2% (inactive).
Consider `O=c1c2ccccc2nc(SCc2cccc(F)c2)n1Cc1ccco1`, for which the viability in assay [1] is 104%; in assay [3] it was 104% (inactive); in assay [4], 87.6% (inactive); in assay [5], 84.2% (inactive); in assay [6] (setting [9]), 82.8%; in assay [6] (setting [10]) it was 84.2%. For the same compound, the Her2 level in assay [2] is 97.5% (inactive). Also, the differential viability (reversal) in assay [6] (H69AR cells + 2 uM doxorubicin) is 1.36% (inactive). Besides, the inhibition in assay [7] was -5.33% (inactive); in assay [8], -0.63% (inactive).
For the compound `Cc1ccc(-n2nc(-c3cccs3)cc2C(=O)NCC2CCCO2)c(C)c1` (stereo not given), the viability in assay [1] was 122%; in assay [3], 122% (inactive); in assay [4], 71.3% (inactive); in assay [5], 86.5% (inactive); in assay [6] (setting [9]), 100%; in assay [6] (setting [10]) it was 86.5%. Besides, the Her2 level in assay [2] is 100% (inactive). The differential viability (reversal) in assay [6] (H69AR cells + 2 uM doxorubicin) is -14% (inactive). Besides, the inhibition in assay [7] was -4.67% (inactive); in assay [8], -6.72% (inactive).
For the compound `O=C1c2ccccc2C(=O)N1CC(O)Cn1nnc2ccccc21` (stereo not given), the viability in assay [1] is 120%; in assay [3], 120% (inactive); in assay [4], 90.9% (inactive); in assay [5], 95.9% (inactive); in assay [6] (setting [9]), 91.5%; in assay [6] (setting [10]), 95.9%. For the same compound, in assay [2], the Her2 level was 108% (inactive). In addition, the differential viability (reversal) in assay [6] (H69AR cells + 2 uM doxorubicin) was 4.44% (inactive). Moreover, the inhibition in assay [7] is -3.07% (inactive); in assay [8] it was -3.71% (inactive).
For `CC(C)COc1nc2ccccc2nc1C(C#N)C(=O)NC1CCCCC1` (stereo not given), the viability in assay [1] was 99%; in assay [3] it was 99% (inactive); in assay [4], 80% (inactive); in assay [5], 84.9% (inactive); in assay [6] (setting [9]), 105%; in assay [6] (setting [10]) it was 84.9%. For the same compound, the Her2 level in assay [2] was 105% (inactive). The differential viability (reversal) in assay [6] (H69AR cells + 2 uM doxorubicin) is -20.3% (inactive). Also, the results for the inhibition in assay [7] and in assay [8] were -4.67% (inactive) and 31% (active), respectively.
Regarding `Cc1occc1-c1nnc(SCC(=O)NCC2CCCO2)n1C` (stereo not given), the viability in assay [1] was 86%; in assay [3] it was 86% (inactive); in assay [4], 92.2% (inactive); in assay [5] it was 96.6% (inactive); in assay [6] (setting [9]), 94%; in assay [6] (setting [10]) it was 96.6%. Moreover, the Her2 level in assay [2] is 96.5% (inactive). In addition, the differential viability (reversal) in assay [6] (H69AR cells + 2 uM doxorubicin) was 2.64% (inactive). The inhibition in assay [7] is -4.93% (inactive); in assay [8], 18.7% (inactive).
Regarding `CCN(CC)S(=O)(=O)N1CCC(C(=O)NC2CCCc3ccccc32)CC1` (stereo not given), the viability was 78% in assay [1]; 78% (inactive) in assay [3]; 108% (inactive) in assay [4]; 90.5% (inactive) in assay [5]; 86.2% in assay [6] (setting [9]); 90.5% in assay [6] (setting [10]). Besides, in assay [2], the Her2 level is 118% (inactive). For the same compound, in assay [6] (H69AR cells + 2 uM doxorubicin), the differential viability (reversal) is 4.3% (inactive). The inhibition is 5.45% (inactive) in assay [7] and -4.26% (inactive) in assay [8].
Take `COc1ccc(-n2c(SCc3ccc(C#N)cc3)nnc2-c2ccccn2)cc1`: the viability in assay [1] is 82.5%; in assay [3] it was 82.5% (inactive); in assay [4], 120% (inactive); in assay [5], 96.3% (inactive); in assay [6] (setting [9]), 85%; in assay [6] (setting [10]) it was 96.3%. Also, the Her2 level in assay [2] is 91.5% (inactive). The differential viability (reversal) in assay [6] (H69AR cells + 2 uM doxorubicin) is 11.2% (inactive). For the same compound, the inhibition in assay [7] is -7.16% (inactive); in assay [8] it was -5.56% (inactive).
Regarding `COc1cc(OC)cc(C(=O)N2c3ccc(F)cc3CCC2C)c1` (stereo not given), the viability in assay [1] was 94.5%; in assay [3] it was 94.5% (inactive); in assay [4], 112% (inactive); in assay [5] it was 97.5% (inactive); in assay [6] (setting [9]), 90.7%; in assay [6] (setting [10]), 97.5%. Moreover, the Her2 level in assay [2] is 89% (inactive). Besides, the differential viability (reversal) in assay [6] (H69AR cells + 2 uM doxorubicin) is 6.82% (inactive). For the same compound, the inhibition is -0.14% (inactive) in assay [7] and -3.02% (inactive) in assay [8].
Take `CCS(=O)(=O)c1nc2ccccc2n1CC(=O)N1CCCCC1`: the viability in assay [1] was 88.5%; in assay [3] it was 88.5% (inactive); in assay [4], 96.7% (inactive); in assay [5], 80.4% (inactive); in assay [6] (setting [9]) it was 76.8%; in assay [6] (setting [10]), 80.4%. Besides, the Her2 level in assay [2] was 82.5% (inactive). Besides, the differential viability (reversal) in assay [6] (H69AR cells + 2 uM doxorubicin) is 3.6% (inactive). The inhibition in assay [7] is -3.42% (inactive); in assay [8], 0.79% (inactive).
In the case of `CCOc1ccc(C(=O)N2CCN(C(=O)c3ccco3)CC2)cc1OCC`, the viability in assay [1] was 110%; in assay [3], 110% (inactive); in assay [4], 85.8% (inactive); in assay [5] it was 94.3% (inactive); in assay [6] (setting [9]) it was 94%; in assay [6] (setting [10]), 94.3%. In addition, in assay [2], the Her2 level was 85% (inactive). The differential viability (reversal) in assay [6] (H69AR cells + 2 uM doxorubicin) was 0.255% (inactive). The inhibition was -3.47% (inactive) in assay [7] and -0.79% (inactive) in assay [8].
Turning to `CN(C)C(=O)CSc1nnc([C@H](Cc2c[nH]c3ccccc23)NC(=O)OC(C)(C)C)o1`, the viability is 104% in assay [1]; 104% (inactive) in assay [3]; 94.9% (inactive) in assay [4]; 94.6% (inactive) in assay [5]; 94.6% in assay [6] (setting [9]); 94.6% in assay [6] (setting [10]). In addition, in assay [2], the Her2 level is 96.5% (inactive). In addition, the differential viability (reversal) in assay [6] (H69AR cells + 2 uM doxorubicin) is 0.01% (inactive). For the same compound, the inhibition in assay [7] is -3.68% (inactive); in assay [8], 5.57% (inactive).
On to `Cc1ccc(NC(=O)CNc2cccc(C)c2C)c(C)c1`, for which the viability in assay [1] was 106%; in assay [3] it was 106% (inactive); in assay [4], 98.3% (inactive); in assay [5] it was 79.2% (inactive); in assay [6] (setting [9]) it was 69%; in assay [6] (setting [10]), 79.2%. Further, the Her2 level in assay [2] was 86.5% (inactive). The differential viability (reversal) in assay [6] (H69AR cells + 2 uM doxorubicin) is 10.1% (inactive). Moreover, the figures for the inhibition in assay [7] and in assay [8] were -0.53% (inactive) and -1.45% (inactive), respectively.
As for `CCc1nc2sc3c(c2c(=O)o1)CCCC3`, the viability was 102% in assay [1]; 102% (inactive) in assay [3]; 82.1% (inactive) in assay [4]; 96.3% (inactive) in assay [5]; 96.6% in assay [6] (setting [9]); 96.3% in assay [6] (setting [10]). The Her2 level in assay [2] was 81% (inactive). In addition, in assay [6] (H69AR cells + 2 uM doxorubicin), the differential viability (reversal) was -0.255% (inactive). The inhibition in assay [7] is -7.5% (inactive); in assay [8] it was -9.84% (inactive).

Values taken from PubChem BioAssay.
